Assay results published in ChEMBL document CHEMBL4038305, “Benzoxaborole Antimalarial Agents. Part 5. Lead Optimization of Novel Amide Pyrazinyloxy Benzoxaboroles and Identification of a Preclinical Candidate” (J Med Chem, 2017).

Columns and labels:
[1] = tested on: Plasmodium berghei; assay: Antimalarial activity against Plasmodium berghei infected in Swiss Webster mouse assessed as mouse survival rate at 33 mg/kg administered once daily via oral gavage for 4 consecutive days beginning 1 hr after infection measured on day 13 post infection relative to control; type: functional
In short: (§1)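 P. berghei-infected erythrocytes taken from a previously infected mouse were injected intraperitoneally. Oral dosing, once daily for 4 consecutive days, began 1 h after infection, in polyethylene glycol 300/propylene glycol/water (55/25/20 by weight). Chloroquine at 30 mg/kg was the positive control, with a vehicle-only group. Percent survival was recorded daily from day 4 to day 20.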

[2] = tested on: Plasmodium berghei; assay: Antimalarial activity against Plasmodium berghei infected in Swiss Webster mouse assessed as mouse survival rate at 33 mg/kg administered once daily via oral gavage for 4 consecutive days beginning 1 hr after infection measured on day 9 post infection relative to control; type: functional; in short: as §1
[3] = tested on: Plasmodium berghei; assay: Antimalarial activity against Plasmodium berghei infected in Swiss Webster mouse assessed as mouse survival rate at 1.2 mg/kg administered once daily via oral gavage for 4 consecutive days beginning 1 hr after infection measured on day 7 post infection relative to control; type: functional
In short: (§2)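 Mice given an intraperitoneal injection of P. berghei-infected erythrocytes taken from a previously infected animal. Oral dosing once daily for 4 consecutive days, starting 1 h after infection. Vehicle: polyethylene glycol 300/propylene glycol/water (weight ratio 55/25/20). Percent survival recorded daily from day 4 to day 20. Chloroquine 30 mg/kg and vehicle-only groups served as controls.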

[4] = tested on: Plasmodium berghei; assay: Antimalarial activity against Plasmodium berghei infected in Swiss Webster mouse assessed as mouse survival rate at 100 mg/kg administered once daily via oral gavage for 4 consecutive days beginning 1 hr after infection measured on day 10 post infection relative to control; type: functional; in short: as §2
[5] = tested on: Plasmodium berghei; assay: Antimalarial activity against Plasmodium berghei infected in Swiss Webster mouse assessed as mouse survival rate at 100 mg/kg administered once daily via oral gavage for 4 consecutive days beginning 1 hr after infection measured on day 5 post infection relative to control; type: functional; in short: as §2
[6] = tested on: Plasmodium berghei; assay: Antimalarial activity against Plasmodium berghei infected in Swiss Webster mouse assessed as mouse survival rate at 1.2 mg/kg administered once daily via oral gavage for 4 consecutive days beginning 1 hr after infection measured on day 5 post infection relative to control; type: functional; in short: as §2
[7] = tested on: Plasmodium berghei; assay: Antimalarial activity against Plasmodium berghei infected in Swiss Webster mouse assessed as mouse survival rate at 11 mg/kg administered once daily via oral gavage for 4 consecutive days beginning 1 hr after infection measured on day 5 post infection relative to control; type: functional; in short: as §1
[8] = tested on: Plasmodium berghei; assay: Antimalarial activity against Plasmodium berghei infected in Swiss Webster mouse assessed as mouse survival rate at 200 mg/kg administered once daily via oral gavage for 4 consecutive days beginning 1 hr after infection measured on day 14 post infection relative to control; type: functional; in short: as §1
[9] = tested on: Plasmodium berghei; assay: Antimalarial activity against Plasmodium berghei infected in Swiss Webster mouse assessed as mouse survival rate at 0.4 mg/kg administered once daily via oral gavage for 4 consecutive days beginning 1 hr after infection measured on day 6 post infection relative to control; type: functional; in short: as §2
[10] = tested on: Plasmodium berghei; assay: Antimalarial activity against Plasmodium berghei infected in Swiss Webster mouse assessed as mouse survival rate at 100 mg/kg administered once daily via oral gavage for 4 consecutive days beginning 1 hr after infection measured on day 14 post infection relative to control; type: functional; in short: as §2
[11] = tested on: Plasmodium berghei; assay: Antimalarial activity against Plasmodium berghei infected in Swiss Webster mouse assessed as mouse survival rate at 3.7 mg/kg administered once daily via oral gavage for 4 consecutive days beginning 1 hr after infection measured on day 4 post infection relative to control; type: functional; in short: as §1
[12] = tested on: Plasmodium berghei; assay: Antimalarial activity against Plasmodium berghei infected in Swiss Webster mouse assessed as mouse survival rate at 100 mg/kg administered once daily via oral gavage for 4 consecutive days beginning 1 hr after infection measured on day 12 post infection relative to control; type: functional; in short: as §2
[13] = tested on: Plasmodium berghei; assay: Antimalarial activity against Plasmodium berghei infected in Swiss Webster mouse assessed as mouse survival rate at 33 mg/kg administered once daily via oral gavage for 4 consecutive days beginning 1 hr after infection measured on day 7 post infection relative to control; type: functional; in short: as §1
[14] = tested on: Plasmodium berghei; assay: Antimalarial activity against Plasmodium berghei infected in Swiss Webster mouse assessed as mouse survival rate at 33 mg/kg administered once daily via oral gavage for 4 consecutive days beginning 1 hr after infection measured on day 5 post infection relative to control; type: functional; in short: as §1
[15] = tested on: Plasmodium berghei; assay: Antimalarial activity against Plasmodium berghei infected in Swiss Webster mouse assessed as mouse survival rate at 100 mg/kg administered once daily via oral gavage for 4 consecutive days beginning 1 hr after infection measured on day 7 post infection relative to control; type: functional; in short: as §2
[16] = tested on: Plasmodium berghei; assay: Antimalarial activity against Plasmodium berghei infected in Swiss Webster mouse assessed as mouse survival rate at 0.1 mg/kg administered once daily via oral gavage for 4 consecutive days beginning 1 hr after infection measured on day 5 post infection relative to control; type: functional; in short: as §2
[17] = tested on: Plasmodium berghei; assay: Antimalarial activity against Plasmodium berghei infected in Swiss Webster mouse assessed as mouse survival rate at 11 mg/kg administered once daily via oral gavage for 4 consecutive days beginning 1 hr after infection measured on day 9 post infection relative to control; type: functional; in short: as §1
[18] = tested on: Plasmodium berghei; assay: Antimalarial activity against Plasmodium berghei infected in Swiss Webster mouse assessed as mouse survival rate at 200 mg/kg administered once daily via oral gavage for 4 consecutive days beginning 1 hr after infection measured on day 7 post infection relative to control; type: functional; in short: as §1
[19] = tested on: Plasmodium berghei; assay: Antimalarial activity against Plasmodium berghei infected in Swiss Webster mouse assessed as mouse survival rate at 1.2 mg/kg administered once daily via oral gavage for 4 consecutive days beginning 1 hr after infection measured on day 6 post infection relative to control; type: functional; in short: as §2
[20] = tested on: Plasmodium berghei; assay: Antimalarial activity against Plasmodium berghei infected in Swiss Webster mouse assessed as mouse survival rate at 33 mg/kg administered once daily via oral gavage for 4 consecutive days beginning 1 hr after infection measured on day 10 post infection relative to control; type: functional; in short: as §1
[21] = Metabolic stability in rat hepatocytes at 22 uM after 44 hrs; type: ADME, cell-based, Hepatocyte
[22] = tested on: Plasmodium berghei; assay: Antimalarial activity against Plasmodium berghei infected in Swiss Webster mouse assessed as mouse survival rate at 11 mg/kg administered once daily via oral gavage for 4 consecutive days beginning 1 hr after infection measured on day 4 post infection relative to control; type: functional; in short: as §1
[23] = tested on: Plasmodium berghei; assay: Antimalarial activity against Plasmodium berghei infected in Swiss Webster mouse assessed as mouse survival rate at 3.7 mg/kg administered once daily via oral gavage for 4 consecutive days beginning 1 hr after infection measured on day 6 post infection relative to control; type: functional; in short: as §1
[24] = tested on: Plasmodium berghei; assay: Antimalarial activity against Plasmodium berghei infected in Swiss Webster mouse assessed as mouse survival rate at 0.1 mg/kg administered once daily via oral gavage for 4 consecutive days beginning 1 hr after infection measured on day 7 post infection relative to control; type: functional; in short: as §2
[25] = tested on: Plasmodium berghei; assay: Antimalarial activity against Plasmodium berghei infected in Swiss Webster mouse assessed as mouse survival rate at 200 mg/kg administered once daily via oral gavage for 4 consecutive days beginning 1 hr after infection measured on day 8 post infection relative to control; type: functional; in short: as §1
[26] = tested on: Plasmodium berghei; assay: Antimalarial activity against Plasmodium berghei infected in Swiss Webster mouse assessed as mouse survival rate at 1.2 mg/kg administered once daily via oral gavage for 4 consecutive days beginning 1 hr after infection measured on day 4 post infection relative to control; type: functional; in short: as §2
[27] = tested on: Plasmodium berghei; assay: Antimalarial activity against Plasmodium berghei infected in Swiss Webster mouse assessed as mouse survival rate at 33 mg/kg administered once daily via oral gavage for 4 consecutive days beginning 1 hr after infection measured on day 14 post infection relative to control; type: functional; in short: as §1

In the case of CCCC1(O)CN(C(=O)c2cnc(Oc3ccc4c(c3C)B(O)OC4)cn2)C1, the survival at 33 mg/kg [1] was 100%, the survival at 33 mg/kg [2] was 100% and the survival at 1.2 mg/kg [3] was 0%. For the same compound, the survival at 100 mg/kg [4] was 100%, the survival at 100 mg/kg [5] was 100% and the survival at 1.2 mg/kg [6] was 100%. For the same compound, the survival at 11 mg/kg [7] was 100%, the survival at 200 mg/kg [8] was 100% and the survival at 0.4 mg/kg [9] was 100%. For the same compound, the survival at 100 mg/kg [10] was 80%, the survival at 3.7 mg/kg [11] was 100% and the survival at 100 mg/kg [12] was 100%. For the same compound, the survival at 33 mg/kg [13] was 100%, the survival at 33 mg/kg [14] was 100% and the survival at 100 mg/kg [15] was 100%. It also gave a survival at 0.1 mg/kg [16] of 100%, a survival at 11 mg/kg [17] of 0% and a survival at 200 mg/kg [18] of 100%. For the same compound, the survival at 1.2 mg/kg [19] was 100%, the survival at 33 mg/kg [20] was 100% and the Stability [21] was “Stable”. The survival at 11 mg/kg [22] was 100%, the survival at 3.7 mg/kg [23] was 100% and the survival at 0.1 mg/kg [24] was 0%. For the same compound, the survival at 200 mg/kg [25] was 100%, the survival at 1.2 mg/kg [26] was 100% and the survival at 33 mg/kg [27] was 0%.
